Results reported in ChEMBL document CHEMBL3286371, “wALADin benzimidazoles differentially modulate the function of porphobilinogen synthase orthologs” (J Med Chem, 2014).
The source made the active and inactive calls. The rule behind the calls is not given here.

Legend:
[1] = target: T1, Delta-aminolevulinic acid dehydratase, chloroplastic (Pisum sativum, UniProt P30124); experiment: Inhibition of Pisum sativum PBGS using 5-ALA as substrate; set-up: species or system Lathyrus oleraceus
T1 sequence (P30124 whole entry): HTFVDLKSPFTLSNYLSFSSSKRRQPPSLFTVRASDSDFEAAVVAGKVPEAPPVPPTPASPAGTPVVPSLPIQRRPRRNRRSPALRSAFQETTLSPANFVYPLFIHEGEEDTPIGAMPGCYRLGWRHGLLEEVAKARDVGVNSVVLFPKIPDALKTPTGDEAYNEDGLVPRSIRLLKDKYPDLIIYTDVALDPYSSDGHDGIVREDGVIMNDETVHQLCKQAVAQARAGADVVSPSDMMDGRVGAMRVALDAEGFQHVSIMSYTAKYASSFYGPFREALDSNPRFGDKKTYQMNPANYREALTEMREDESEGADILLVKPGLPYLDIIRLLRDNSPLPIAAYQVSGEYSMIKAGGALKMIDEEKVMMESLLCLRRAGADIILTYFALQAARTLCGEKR
Procedure, shortened: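 Pea (P. sativum) PBGS at 300 nM subunit in 100 mM BTP-HCl pH 8.5 with 1 mM MgCl2, 5 mM DTT and 0.2 mM 5-ALA, 15 min at 36 °C. Porphobilinogen detected with Ehrlich's reagent. Activity normalized to 6.7% DMSO control as 100%. IC50 from variable-slope normalized-response fit.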

[2] = target: T2, Delta-aminolevulinic acid dehydratase (Wolbachia sp. subsp. Brugia malayi (strain TRS), UniProt Q5GSR3); experiment: Inhibition of C-terminal His-tagged Wolbachia PBGS using 5-ALA as substrate
T2 sequence (Q5GSR3 whole entry): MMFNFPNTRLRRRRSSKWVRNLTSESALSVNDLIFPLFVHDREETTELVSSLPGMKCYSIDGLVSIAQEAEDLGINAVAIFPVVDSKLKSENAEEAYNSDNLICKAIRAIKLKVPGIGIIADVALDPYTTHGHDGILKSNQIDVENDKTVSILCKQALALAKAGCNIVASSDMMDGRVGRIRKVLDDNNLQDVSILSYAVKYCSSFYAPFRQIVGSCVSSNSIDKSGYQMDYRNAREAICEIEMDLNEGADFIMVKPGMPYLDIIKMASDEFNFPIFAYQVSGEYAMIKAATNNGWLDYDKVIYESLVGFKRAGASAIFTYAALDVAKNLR

[3] = target: T3, Delta-aminolevulinic acid dehydratase (Escherichia coli (strain K12), UniProt P0ACB2); experiment: Stimulation of Escherichia coli recombinant PBGS using 5-ALA as substrate
T3 sequence (P0ACB2 whole entry): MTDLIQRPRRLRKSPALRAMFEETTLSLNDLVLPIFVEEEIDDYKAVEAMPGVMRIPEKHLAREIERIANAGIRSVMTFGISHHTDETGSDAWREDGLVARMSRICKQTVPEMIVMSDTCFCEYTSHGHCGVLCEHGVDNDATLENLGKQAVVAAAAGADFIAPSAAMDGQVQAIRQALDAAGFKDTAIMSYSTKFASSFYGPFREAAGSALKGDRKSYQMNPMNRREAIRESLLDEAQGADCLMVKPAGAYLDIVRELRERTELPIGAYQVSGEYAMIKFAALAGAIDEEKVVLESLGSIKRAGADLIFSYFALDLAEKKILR
Procedure, shortened: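 E. coli PBGS at 200 nM subunit in 100 mM BTP-HCl pH 8.1 with 1 mM MgCl2, 10 μM ZnCl2, 5 mM DTT and 0.2 mM 5-ALA, 10 min at 36 °C. Porphobilinogen detected with Ehrlich's reagent. Activity normalized to control with 6.7% DMSO set at 100%. EC50 by log(agonist) vs response variable-slope fit.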

[4] = target: T4, Delta-aminolevulinic acid dehydratase (Escherichia coli (strain K12)) (UniProt P0ACB2); experiment: Stimulation of Escherichia coli recombinant PBGS using 5-ALA as substrate relative to control
T4 sequence (whole entry): T3 sequence (P0ACB2 whole entry)
Procedure, shortened: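 E. coli PBGS at 200 nM subunit in 100 mM BTP-HCl pH 8.1 with 1 mM MgCl2, 10 μM ZnCl2, 5 mM DTT and 0.2 mM 5-ALA, 10 min at 36 °C. Porphobilinogen detected with Ehrlich's reagent. EC50 by log(agonist) vs response variable-slope fit.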

[5] = target: Delta-aminolevulinic acid dehydratase (Yersinia enterocolitica W22703, UniProt F4MUJ9); experiment: Stimulation of Yersinia enterocolitica recombinant PBGS expressed in Escherichia coli using 5-ALA as substrate
Chain of Delta-aminolevulinic acid dehydratase (Yersinia enterocolitica W22703, UniProt F4MUJ9) (F4MUJ9 whole entry): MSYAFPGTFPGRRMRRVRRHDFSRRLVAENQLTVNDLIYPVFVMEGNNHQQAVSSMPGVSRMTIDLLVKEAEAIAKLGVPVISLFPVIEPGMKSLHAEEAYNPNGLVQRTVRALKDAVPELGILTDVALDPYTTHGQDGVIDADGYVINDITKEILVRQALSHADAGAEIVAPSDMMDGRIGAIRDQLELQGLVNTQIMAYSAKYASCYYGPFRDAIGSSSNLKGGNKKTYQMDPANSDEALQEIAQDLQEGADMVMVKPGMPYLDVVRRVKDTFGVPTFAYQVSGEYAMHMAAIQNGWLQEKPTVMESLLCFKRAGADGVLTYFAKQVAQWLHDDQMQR

[6] = target: Delta-aminolevulinic acid dehydratase (Yersinia enterocolitica W22703) (UniProt F4MUJ9); experiment: Stimulation of Yersinia enterocolitica recombinant PBGS expressed in Escherichia coli using 5-ALA as substrate relative to control
Chain of Delta-aminolevulinic acid dehydratase (Yersinia enterocolitica W22703) (F4MUJ9 as listed by the source): as the sequence (F4MUJ9 whole entry) above
Procedure, shortened: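 Y. enterocolitica PBGS, expressed in E. coli from pET3, at 150 nM subunit in 100 mM BTP-HCl pH 8.0 with 1 mM MgCl2, 5 mM DTT, 100 mM KCl and 0.2 mM 5-ALA, 10 min at 36 °C. Porphobilinogen read with Ehrlich's reagent. Activity normalized to 6.7% DMSO control as 100%. EC50 from variable-slope agonist fit.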

[7] = target: T5, Delta-aminolevulinic acid dehydratase (Pseudomonas aeruginosa (strain ATCC 15692 / PAO1 / 1C / PRS 101 / LMG12228), UniProt Q59643); experiment: Stimulation of Pseudomonas aeruginosa PAO1 recombinant PBGS using 5-ALA as substrate
T5 sequence (Q59643 whole entry): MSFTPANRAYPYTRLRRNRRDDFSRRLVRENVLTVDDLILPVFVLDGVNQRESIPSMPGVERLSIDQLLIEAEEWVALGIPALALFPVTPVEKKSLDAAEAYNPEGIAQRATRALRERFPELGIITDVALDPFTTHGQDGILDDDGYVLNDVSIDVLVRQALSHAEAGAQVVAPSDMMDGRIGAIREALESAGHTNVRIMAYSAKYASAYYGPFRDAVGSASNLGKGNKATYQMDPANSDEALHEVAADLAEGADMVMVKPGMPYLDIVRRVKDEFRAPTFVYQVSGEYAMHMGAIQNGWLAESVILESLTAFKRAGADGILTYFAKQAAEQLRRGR
Procedure, shortened: (§1)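 His-tagged PaPBGS at 150 nM subunit in 100 mM Tris-HCl pH 8.0 with 1 mM MgCl2, 100 mM KCl and 0.2 mM 5-ALA, 10 min at 36 °C, with turnover at most 30%. Porphobilinogen read with Ehrlich's reagent. Activity normalized to 6.7% DMSO control as 100%. EC50 from variable-slope agonist fit.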

[8] = target: Delta-aminolevulinic acid dehydratase (Pseudomonas aeruginosa (strain ATCC 15692 / PAO1 / 1C / PRS 101 / LMG12228)) (UniProt Q59643); experiment: Stimulation of Pseudomonas aeruginosa PAO1 recombinant PBGS using 5-ALA as substrate relative to control; procedure, shortened: as §1
Chain of Delta-aminolevulinic acid dehydratase (Pseudomonas aeruginosa (strain ATCC 15692 / PAO1 / 1C / PRS 101 / LMG12228)) (Q59643 whole entry): as above

[9] = Stimulation of Toxoplasma gondii recombinant PBGS using 5-ALA as substrate
Procedure, shortened: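 T. gondii PBGS, expressed from pET-21b in BL21 E. coli and purified, at 250 nM subunit in 100 mM Tris-HCl pH 8.0 with 1 mM MgCl2, 5 mM DTT and 0.2 mM 5-ALA, 20 min at 36 °C. Porphobilinogen detected with Ehrlich's reagent. Activity normalized to 6.7% DMSO control. EC50 by variable-slope agonist fit.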

[10] = system: Toxoplasma gondii; experiment: Stimulation of Toxoplasma gondii recombinant PBGS using 5-ALA as substrate relative to control
Procedure, shortened: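 Recombinant T. gondii PBGS (hemB in pET-21b, expressed in BL21 E. coli) at 250 nM subunit in 100 mM Tris-HCl pH 8.0, 1 mM MgCl2, 5 mM DTT, with 200 μM 5-ALA, 20 min at 36 °C. Porphobilinogen was read with Ehrlich's reagent, and turnover was kept at or below 30%.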

[11] = target: Delta-aminolevulinic acid dehydratase (Pseudomonas aeruginosa (strain ATCC 15692 / PAO1 / 1C / PRS 101 / LMG12228)) (UniProt Q59643); experiment: Inhibition of Pseudomonas aeruginosa PAO1 recombinant PBGS using 5-ALA as substrate at […]
[12] = target: T6, Delta-aminolevulinic acid dehydratase (Drosophila melanogaster, UniProt Q9VTV9); experiment: Inhibition of Drosophila melanogaster recombinant PBGS using 5-ALA as substrate
T6 sequence (Q9VTV9 whole entry): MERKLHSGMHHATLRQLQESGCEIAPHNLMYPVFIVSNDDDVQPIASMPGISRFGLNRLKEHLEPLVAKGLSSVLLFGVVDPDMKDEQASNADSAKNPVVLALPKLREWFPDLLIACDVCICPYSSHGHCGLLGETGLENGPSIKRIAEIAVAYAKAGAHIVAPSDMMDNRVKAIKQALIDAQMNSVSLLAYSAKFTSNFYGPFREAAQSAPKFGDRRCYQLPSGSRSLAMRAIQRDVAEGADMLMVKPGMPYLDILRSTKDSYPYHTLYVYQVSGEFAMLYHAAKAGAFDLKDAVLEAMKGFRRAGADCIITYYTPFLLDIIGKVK

[13] = target: T7, Delta-aminolevulinic acid dehydratase (Homo sapiens, UniProt P13716); experiment: Inhibition of human PBGS using 5-ALA as substrate
T7 sequence (P13716 whole entry): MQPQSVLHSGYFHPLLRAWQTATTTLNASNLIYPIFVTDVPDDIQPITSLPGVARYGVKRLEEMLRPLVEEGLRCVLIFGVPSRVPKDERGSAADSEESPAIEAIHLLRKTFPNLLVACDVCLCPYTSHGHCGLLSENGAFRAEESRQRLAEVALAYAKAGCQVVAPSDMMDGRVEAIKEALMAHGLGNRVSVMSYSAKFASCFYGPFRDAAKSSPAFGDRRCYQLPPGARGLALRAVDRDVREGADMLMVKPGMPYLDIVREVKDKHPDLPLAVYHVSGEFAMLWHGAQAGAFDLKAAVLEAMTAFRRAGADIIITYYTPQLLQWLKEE

[14] = target: T5, Delta-aminolevulinic acid dehydratase; experiment: Inhibition of Pseudomonas aeruginosa PAO1 recombinant PBGS using 5-ALA as substrate
Procedure, shortened: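 Turnover kept at or below 30%. Porphobilinogen measured with Ehrlich's reagent. IC50 by variable-slope fit of activity normalized to DMSO control.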

[15] = Ratio of IC50 for Pisum sativum PBGS to IC50 for C-terminal His-tagged Wolbachia PBGS
[16] = target: T4, Delta-aminolevulinic acid dehydratase (Escherichia coli (strain K12)); experiment: Stimulation of Escherichia coli recombinant PBGS using 5-ALA as substrate at […]
[17] = target: T4, Delta-aminolevulinic acid dehydratase (Escherichia coli (strain K12)); experiment: Inhibition of Escherichia coli recombinant PBGS using 5-ALA as substrate at […]
[18] = target: Delta-aminolevulinic acid dehydratase (Yersinia enterocolitica W22703) (UniProt F4MUJ9); experiment: Stimulation of Yersinia enterocolitica recombinant PBGS expressed in Escherichia coli using 5-ALA as substrate at […]
[19] = target: Delta-aminolevulinic acid dehydratase (Yersinia enterocolitica W22703) (UniProt F4MUJ9); experiment: Inhibition of Yersinia enterocolitica recombinant PBGS expressed in Escherichia coli using 5-ALA as substrate at […]
[20] = target: Delta-aminolevulinic acid dehydratase (Pseudomonas aeruginosa (strain ATCC 15692 / PAO1 / 1C / PRS 101 / LMG12228)) (UniProt Q59643); experiment: Stimulation of Pseudomonas aeruginosa PAO1 recombinant PBGS using 5-ALA as substrate at […]
[21] = system: Toxoplasma gondii; experiment: Stimulation of Toxoplasma gondii recombinant PBGS using 5-ALA as substrate at […]
[22] = system: Toxoplasma gondii; experiment: Inhibition of Toxoplasma gondii recombinant PBGS using 5-ALA as substrate at […]

O=C(NCCc1nc2c(C(=O)O)cccc2n1Cc1cccc(C(F)(F)F)c1)c1cccs1
IC50 [1]: > 500 µM | IC50 [2]: 500 µM | EC50 [3]: 19 µM | Smax [4]: 116% | EC50 [5]: 23 µM | Smax [6]: 123% | EC50 [7]: 15 µM | Smax [8]: 136% | EC50 [9]: 21 µM | Smax [10]: 130% | inhibition [11]: inactive | IC50 [12]: > 1 mM | IC50 [13]: 500 µM

O=C(O)c1c2c(nc3ccccc13)CCN(C(=O)c1cccc(C(F)(F)F)c1)C2
IC50 [14]: 475 µM | IC50 [1]: 88.2 µM | Ratio IC50 [15]: 10 | Smax [16]: 100% | inhibition [17]: inactive | Smax [18]: 100% | inhibition [19]: inactive | Smax [20]: 100% | inhibition [11]: inactive | Smax [21]: 100% | inhibition [22]: inactive | IC50 [12]: > 1 mM
